Screening data as filed in PubChem BioAssay.
The list is not random: actives were taken first. Their share in the collection is about 2.2%.
EBI2 antag – EBI2 (human) antagonism. P32249. EBI2 beta-arrestin recruitment, luminescence, 7a,25-OHC stimulated. inhibition, % at 5 µM. hit rate 0.81% among 360,000. AID 651636; in the data active = inhibition above about 38%;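 also: enzyme fragment complementation signal reports receptor beta-arrestin coupling in cells; 0% = agonist plus DMSO wells and 100% = wells without agonist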
APJ antagonist – blocks the human apelin receptor APJ. inhibition, % at 20 µM. hit rate 0.32% among 330,000. CHO-K1 APJ beta-arrestin complementation, luminescence;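 active = inhibition above about 40% at 20 µM, limit read from the data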;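 also: cells challenged with 10 nM apelin-13 agonist together with compound; plate controls were apelin-13 plus DMSO wells for no effect and DMSO wells lacking apelin-13 for full effect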
APJ ag – activates the human apelin receptor APJ. P35414. CHO-K1 APJ PathHunter beta-arrestin, luminescence; 0% DMSO wells, 100% apelin. activation, % at 20 µM. hit rate 0.11% among 330,000;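 active = activation more than six SD over the plate average, tested at 20 µM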;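 also: 0% = DMSO alone and 100% = apelin-13 at 10 nM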
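Assay system: CHO-K1 cells stably expressing ProLink-tagged human APJ and arrestin–beta-gal acceptor. Compound dosing: 20 µM single point, 1% DMSO. Times: 16-18 h seeding, 90 min dark compound exposure, 60 min detection. Detection: beta-gal luminescence. Evaluation: APJ–arrestin association signal. Controls: negative DMSO alone, positive Apelin-13 at 10 nM.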
CXCR6 block – inhibitors of human CXCR6 receptor | inhibition, % at 20 µM | hit rate 0.36% among 360,000 | AID 602244 | CHO-K1 PathHunter CXCR6 beta-arrestin, luminescence; in the data active = inhibition above about 34%, passing the limit was not always enough;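 also: antagonist mode with CXCL16 agonist at 10 nM final; 0% = 10 nM CXCL16 with DMSO and 100% = unstimulated wells without agonist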
m5-HT2A agonist – activates the mouse 5-HT2A serotonin receptor. P35363. CHO-K1 mHTR2A beta-arrestin complementation, luminescence; percent of 30 µM serotonin response. activation, % at 7.6 µM. hit rate 0.66% among 360,000. AID 624169;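 active = activation above a run cutoff, the mean activation of all tested compounds plus 3 SD, cut at about 14% in these data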;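 also: 0% = plate median of compound wells and 100% = 30 µM serotonin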
CCR6 antag – antagonists of human CCR6 receptor; AID 493098; CHO-K1 CCR6 PathHunter beta-arrestin, luminescence, CCL20-stimulated; hit rate 0.49% among 340,000; P51684; inhibition, % at 20 µM;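 active = compounds whose inhibition of the agonist-driven luminescence signal at 20 µM reaches about 50%, limit read from the data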;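 also: cells stimulated with CCL20 at 14 nM final; plate controls were DMSO with CCL20 for no effect and DMSO without agonist for full effect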
Target sequence (P51684 whole entry, looked up): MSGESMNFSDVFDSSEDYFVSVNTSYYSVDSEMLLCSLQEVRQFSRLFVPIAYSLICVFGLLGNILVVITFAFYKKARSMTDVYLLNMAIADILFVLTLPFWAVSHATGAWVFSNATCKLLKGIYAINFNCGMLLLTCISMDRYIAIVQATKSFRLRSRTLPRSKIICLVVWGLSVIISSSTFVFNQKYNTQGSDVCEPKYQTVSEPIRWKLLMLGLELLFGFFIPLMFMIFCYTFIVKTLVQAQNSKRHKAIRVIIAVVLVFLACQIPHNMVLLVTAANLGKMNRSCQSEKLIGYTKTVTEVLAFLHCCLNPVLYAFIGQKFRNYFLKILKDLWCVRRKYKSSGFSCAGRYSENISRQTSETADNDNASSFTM
EBI2 antag conf – confirmation of human EBI2 receptor antagonists | shares compounds with EBI2 antag | EBI2 beta-arrestin luminescence, 7a,25-OHC antagonism | inhibition, % at 5 µM | hit rate 29% among 2,400;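 active = inhibition of at least 50%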
EBI2 ag – EBI2 agonism counter-screen; shares compounds with EBI2 antag; AID 652000; activation, % at 5 µM; 2,400 tested, under 10 active; EBI2-expressing cells, agonist mode, luminescence, 60 min; 0% vehicle, 100% 7α,25-dihydroxycholesterol control;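 active = activation of at least 50%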
bGal counter – counter-screen for EBI2 antagonists: E. coli beta-galactosidase inhibition | AID 652176 | inhibition, % at 5 µM | shares compounds with EBI2 antag | purified beta-galactosidase, luminescent Galacton Star, 15 min | hit rate 1% among 2,400;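 active = replicate-average signal at least 3 plate SD below neutral wells, shown as high inhibition, flagging enzyme-inhibiting false positives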;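 also: 0% = DMSO wells with enzyme and 100% = wells lacking enzyme; higher means stronger loss of beta-gal luminescence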
* = called active by the depositor; x = no result shown.

SMILES	EBI2 antag	APJ antagonist	APJ ag	CXCR6 block	m5-HT2A agonist	CCR6 antag	EBI2 antag conf	EBI2 ag	bGal counter
COc1ccc(C(=O)N2CCN(S(=O)(=O)c3ccc(Br)cc3)CC2)cc1	52*	-8	-3	-6	2	9	28	1	9
O=C(CCc1ccccc1)Nc1ccc2ccccc2n1	72*	6	-4	1	-2	4	50	-1	-9
CC(C)(C)c1ccc(C(=O)NCCC(=O)N2CCCC2)cc1	2	-6	0	-1	6	4	x	x	x
Cc1ccccc1-c1nnc(SCC(=O)N(C)c2c(N)n(Cc3ccccc3)c(=O)[nH]c2=O)n1C	2	19	-6	6	-7	13	x	x	x
CC(C)NC(=O)C1CCN(C(=O)c2ccc(-c3ccccc3)cc2)CC1	44*	6	-5	-3	-4	18	42	-2	-20
COc1ccccc1-c1cnc(C(O)c2cc(C)c(OC)c(C)c2)[nH]1 (stereo not given)	1	x	x	0	-2	x	x	x	x
CSc1ccc(CN2CCC(C)(Oc3ccc(C(C)=O)cc3)C2)cc1 (stereo not given)	2	x	x	0	-4	x	x	x	x
N/C(=N\OC(=O)c1ccccc1)c1ccncc1	-7	-59	4	-1	6	-9	x	x	x
O=C(Cn1cc([N+](=O)[O-])cn1)N1CCCc2ccccc21	-6	3	-2	-5	-5	-5	x	x	x
Oc1ccc(-c2cnc3c(Nc4cccc(OC(F)(F)C(F)F)c4)nccn23)cc1	73*	x	x	-6	-5	x	32	0	2
CC(NCCS(=O)(=O)c1ccc(Cl)cc1)c1cccc(Cl)c1 (stereo not given)	74*	20	2	4	-6	11	38	0	4
CCOC(=O)N1CCN(C(=O)/C=C/c2ccc(C(C)(C)C)cc2)CC1	62*	-9	-1	-4	1	11	53*	1	8
OC(c1ccc(F)c(F)c1)c1nc(-c2csc3ccccc23)cs1 (stereo not given)	-4	x	x	-10	3	x	x	x	x
CCOC(=O)C1=CCN(S(=O)(=O)c2ccccc2F)C1c1cccc(Cl)c1 (stereo not given)	-26	x	x	4	-6	x	x	x	x
CN(NC(=S)Nc1ccc(OC(F)F)cc1)C(=S)Nc1ccc(OC(F)F)cc1	43*	20	-5	2	6	20	17	2	6
CC1CCN(S(=O)(=O)c2cc(C(=O)N3CCN(c4ccccc4)CC3)ccc2Br)CC1	17	x	x	0	-5	x	x	x	x
CCCCN(C)C(=O)c1ccc(Nc2nc(C(N)Cc3ccc(C(F)(F)F)cc3)cs2)nc1 (stereo not given)	0	x	x	-7	2	x	x	x	x
COc1ccc(C(=O)N2CCN(c3nc4cc(C)cc(C)c4cc3C#N)CC2)cc1	9	x	x	0	-4	x	x	x	x
C[C@H]1CN([C@@H](C)CO)C(=O)c2c(c3ccccc3n2C)-c2ccccc2CO[C@H]1CN(C)Cc1cccc(F)c1	0	x	x	2	5	x	x	x	x
COCC1CCN(C(=O)c2cc(COc3ccc(-n4cncn4)cc3)on2)C1 (stereo not given)	-16	4	-2	6	4	6	x	x	x
O=C(NCCc1c[nH]c2ccccc12)C(=O)NCC(c1ccco1)N1CCN(c2ccccc2)CC1 (stereo not given)	36*	5	0	3	7	18	14	1	2
